Assay results published in the M2OR odorant receptor database.

What was measured:
Settings in all cases: stereoisomer not certain
[1] = target: T1, Or1m1 (Mus musculus) (UniProt Q8VFM9)
T1 sequence (whole entry): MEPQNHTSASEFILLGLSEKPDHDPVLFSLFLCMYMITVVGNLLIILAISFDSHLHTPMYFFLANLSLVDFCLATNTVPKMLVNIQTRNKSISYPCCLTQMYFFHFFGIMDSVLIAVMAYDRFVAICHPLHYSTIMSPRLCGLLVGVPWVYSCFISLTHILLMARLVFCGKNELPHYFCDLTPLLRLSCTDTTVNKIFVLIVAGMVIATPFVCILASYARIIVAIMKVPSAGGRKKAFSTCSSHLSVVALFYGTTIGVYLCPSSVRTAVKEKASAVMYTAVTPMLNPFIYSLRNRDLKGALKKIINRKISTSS
Procedure, shortened: (§1)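 Transient luciferase assays in mammalian cell lines were common, though methods varied by source. The values come from published papers and their supplementary material, with extra details from the original authors when needed. Responsive refers to a measured signal the original authors judged statistically different from baseline, and non-responsive (inactive) to the remainder.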

[2] = target: T2, Or2c1 (Mus musculus) (UniProt P23275)
T2 sequence (whole entry): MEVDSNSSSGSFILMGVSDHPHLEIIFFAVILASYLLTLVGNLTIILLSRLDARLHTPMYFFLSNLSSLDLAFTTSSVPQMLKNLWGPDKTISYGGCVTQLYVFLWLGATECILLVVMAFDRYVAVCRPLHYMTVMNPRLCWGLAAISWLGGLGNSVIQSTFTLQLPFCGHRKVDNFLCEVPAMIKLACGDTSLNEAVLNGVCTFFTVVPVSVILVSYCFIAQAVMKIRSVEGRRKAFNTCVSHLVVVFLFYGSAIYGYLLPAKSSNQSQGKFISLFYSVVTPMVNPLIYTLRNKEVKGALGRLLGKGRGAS
Procedure, shortened: as §1

[3] = target: T3, Or5ar1 (Mus musculus) (UniProt Q8VGS3)
T3 sequence (whole entry): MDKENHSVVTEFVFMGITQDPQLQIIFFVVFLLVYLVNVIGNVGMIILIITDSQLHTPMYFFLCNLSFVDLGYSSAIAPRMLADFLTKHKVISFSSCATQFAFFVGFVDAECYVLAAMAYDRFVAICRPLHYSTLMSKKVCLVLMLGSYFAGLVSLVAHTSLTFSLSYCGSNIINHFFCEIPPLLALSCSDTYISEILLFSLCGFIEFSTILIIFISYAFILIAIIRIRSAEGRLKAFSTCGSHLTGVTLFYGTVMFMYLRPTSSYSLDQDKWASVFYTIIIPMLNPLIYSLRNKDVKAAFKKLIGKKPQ
Procedure, shortened: as §1

[4] = target: T4, Or5p80 (Mus musculus) (UniProt Q8VG42)
T4 sequence (whole entry): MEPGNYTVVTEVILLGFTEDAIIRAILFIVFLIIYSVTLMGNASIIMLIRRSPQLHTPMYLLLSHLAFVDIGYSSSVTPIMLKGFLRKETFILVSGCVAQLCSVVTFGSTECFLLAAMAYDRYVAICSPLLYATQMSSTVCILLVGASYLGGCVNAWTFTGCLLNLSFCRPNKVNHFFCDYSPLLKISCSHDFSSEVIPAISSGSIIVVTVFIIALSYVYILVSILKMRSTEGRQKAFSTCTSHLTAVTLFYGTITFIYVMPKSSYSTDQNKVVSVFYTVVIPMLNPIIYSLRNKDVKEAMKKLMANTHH
Procedure, shortened: as §1

[5] = target: T5, Or7a40 (Mus musculus) (UniProt Q9JHB2)
T5 sequence (whole entry): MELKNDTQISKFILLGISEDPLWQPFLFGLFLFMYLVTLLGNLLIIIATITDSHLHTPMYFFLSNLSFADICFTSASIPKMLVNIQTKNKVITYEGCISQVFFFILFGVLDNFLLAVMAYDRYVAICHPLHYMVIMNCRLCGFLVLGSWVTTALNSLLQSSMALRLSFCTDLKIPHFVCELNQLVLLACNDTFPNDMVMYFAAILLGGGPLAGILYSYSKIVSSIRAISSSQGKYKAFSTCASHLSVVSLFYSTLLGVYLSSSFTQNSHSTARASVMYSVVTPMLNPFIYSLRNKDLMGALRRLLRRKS
Procedure, shortened: as §1

[6] = target: T6, Or5an6 (Mus musculus) (UniProt Q8VFV4)
T6 sequence (whole entry): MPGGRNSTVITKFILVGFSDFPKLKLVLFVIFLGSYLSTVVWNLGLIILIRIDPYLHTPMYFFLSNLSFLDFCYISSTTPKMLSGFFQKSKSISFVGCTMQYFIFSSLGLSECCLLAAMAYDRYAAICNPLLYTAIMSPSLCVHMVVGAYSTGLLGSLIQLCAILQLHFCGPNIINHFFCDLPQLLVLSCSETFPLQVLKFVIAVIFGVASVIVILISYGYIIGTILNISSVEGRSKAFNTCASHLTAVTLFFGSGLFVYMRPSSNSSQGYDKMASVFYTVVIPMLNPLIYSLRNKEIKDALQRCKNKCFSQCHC
Procedure, shortened: as §1

[7] = target: T7, Or5k16 (Mus musculus) (UniProt Q7TS48)
T7 sequence (whole entry): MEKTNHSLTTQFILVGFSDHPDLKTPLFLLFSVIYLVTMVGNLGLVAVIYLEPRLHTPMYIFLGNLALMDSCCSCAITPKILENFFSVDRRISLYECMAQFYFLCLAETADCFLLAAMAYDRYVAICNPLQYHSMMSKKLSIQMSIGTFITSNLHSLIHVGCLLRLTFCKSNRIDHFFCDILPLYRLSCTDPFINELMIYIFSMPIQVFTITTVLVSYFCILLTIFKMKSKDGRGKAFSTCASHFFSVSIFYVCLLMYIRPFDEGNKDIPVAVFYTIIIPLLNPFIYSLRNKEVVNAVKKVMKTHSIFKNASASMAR
Procedure, shortened: as §1
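Further: active if original authors judged signal statistically different from baseline.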

CCC(=O)C(=O)CC
odorant receptor agonist call [1]: inactive | odorant receptor agonist call [2]: active | odorant receptor agonist call [3]: inactive | odorant receptor agonist call [4]: inactive | odorant receptor agonist call [5]: inactive

CC1CC=CCCCCCCCCCC(=O)C1 (configuration not stated)
odorant receptor agonist call [1]: inactive | odorant receptor agonist call [6]: active | odorant receptor agonist call [3]: inactive

CCCCCCCCCS
odorant receptor agonist call [1]: inactive | odorant receptor agonist call [2]: inactive | odorant receptor agonist call [3]: inactive | odorant receptor agonist call [4]: inactive | odorant receptor agonist call [5]: inactive

CCCCCC1=C(C)CCC1=O
odorant receptor agonist call [1]: inactive | odorant receptor agonist call [2]: inactive | odorant receptor agonist call [3]: inactive | odorant receptor agonist call [4]: inactive | odorant receptor agonist call [5]: active

CC(=O)Oc1ccccc1
odorant receptor agonist call [1]: inactive | odorant receptor agonist call [2]: inactive | odorant receptor agonist call [3]: inactive | odorant receptor agonist call [4]: inactive | odorant receptor agonist call [5]: inactive

C=C(C)C1CCC(C)C(O)C1 (configuration not stated)
odorant receptor agonist call [1]: inactive | odorant receptor agonist call [3]: inactive

CCCCCOC(=O)CC
odorant receptor agonist call [1]: inactive | odorant receptor agonist call [3]: inactive

CCCCCCCCC=CC=O
odorant receptor agonist call [1]: inactive | odorant receptor agonist call [3]: inactive

CC(=O)C1(C)CC2=C(CCCC2(C)C)CC1C (configuration not stated)
odorant receptor agonist call [1]: inactive | odorant receptor agonist call [3]: inactive

CCCCCC(=Cc1ccccc1)C(OC)OC
odorant receptor agonist call [1]: inactive | odorant receptor agonist call [3]: active

CNc1ccccc1C(=O)OC
odorant receptor agonist call [1]: inactive | odorant receptor agonist call [3]: inactive

Cc1ccccc1OC(=O)C(C)C
odorant receptor agonist call [1]: inactive | odorant receptor agonist call [3]: inactive

CCCCCCC=CC=O
odorant receptor agonist call [1]: inactive | odorant receptor agonist call [3]: inactive

C=CC(=C)CCC=C(C)CCC=C(C)C
odorant receptor agonist call [1]: inactive | odorant receptor agonist call [3]: inactive

C=C(C)C1CCC2(C)OC2C1 (configuration not stated)
odorant receptor agonist call [1]: inactive | odorant receptor agonist call [3]: inactive

CCOC(=O)CC(C)C
odorant receptor agonist call [1]: inactive | odorant receptor agonist call [3]: inactive

O=C(O)C1CCC1
odorant receptor agonist call [1]: inactive | odorant receptor agonist call [3]: inactive

CSSSC
odorant receptor agonist call [1]: inactive | odorant receptor agonist call [3]: inactive

OCCCCCCCCCO
odorant receptor agonist call [1]: inactive | odorant receptor agonist call [3]: inactive

CSSCc1ccco1
odorant receptor agonist call [1]: inactive | odorant receptor agonist call [3]: inactive

C=C(C)C1CC=C(C)CC1 (configuration not stated)
odorant receptor agonist call [1]: inactive | odorant receptor agonist call [3]: inactive

CC(=O)C=CC1=C(C)CCCC1(C)C
odorant receptor agonist call [1]: inactive | odorant receptor agonist call [3]: inactive

Cc1occc1SSc1ccoc1C
odorant receptor agonist call [1]: inactive | odorant receptor agonist call [3]: inactive

Cc1ccc(C(C)C)cc1
odorant receptor agonist call [1]: inactive | odorant receptor agonist call [3]: inactive

CC(CC=O)CCCC(C)(C)O (configuration not stated)
odorant receptor agonist call [1]: inactive | odorant receptor agonist call [3]: inactive

CC(C)CS
odorant receptor agonist call [1]: inactive | odorant receptor agonist call [3]: inactive

COc1ccccc1
odorant receptor agonist call [1]: inactive | odorant receptor agonist call [3]: inactive

CCCCCCC(=O)OCCCC
odorant receptor agonist call [1]: inactive | odorant receptor agonist call [3]: inactive

CCCCCCCCOC=O
odorant receptor agonist call [1]: inactive | odorant receptor agonist call [3]: inactive

Cc1ccc2c(c1)OCC(=O)CO2
odorant receptor agonist call [1]: inactive | odorant receptor agonist call [3]: inactive

CCSSCC
odorant receptor agonist call [1]: inactive | odorant receptor agonist call [3]: inactive

CC=CC(=O)C1=C(C)CCCC1(C)C
odorant receptor agonist call [1]: inactive | odorant receptor agonist call [3]: inactive

CC1CCC(C(C)C)C(=O)C1 (configuration not stated)
odorant receptor agonist call [1]: inactive | odorant receptor agonist call [3]: inactive

CCCCCCCCCC=CC=O
odorant receptor agonist call [1]: inactive | odorant receptor agonist call [3]: inactive

CCCCCCC(C=O)=Cc1ccccc1
odorant receptor agonist call [1]: inactive | odorant receptor agonist call [3]: inactive

C1CCOC1
odorant receptor agonist call [1]: inactive | odorant receptor agonist call [3]: inactive

COC(OC)c1ccccc1
odorant receptor agonist call [1]: inactive | odorant receptor agonist call [3]: inactive

C=C1C2CCC(C2)C1(C)C (configuration not stated)
odorant receptor agonist call [1]: inactive | odorant receptor agonist call [3]: inactive

C=C(CC)CCCC(C)(C)O
odorant receptor agonist call [1]: inactive | odorant receptor agonist call [3]: inactive

C=CC(C)=CCC=C(C)CCC=C(C)C
odorant receptor agonist call [1]: inactive | odorant receptor agonist call [3]: inactive

CC1(C)CC(=O)CC(=O)C1
odorant receptor agonist call [1]: inactive | odorant receptor agonist call [3]: inactive

Cc1c(C)c(C)c(C=O)c(C)c1C
odorant receptor agonist call [1]: inactive | odorant receptor agonist call [3]: inactive

CC(=O)OCCc1ccccc1
odorant receptor agonist call [1]: inactive | odorant receptor agonist call [3]: inactive

CCC(C)O (configuration not stated)
odorant receptor agonist call [1]: inactive | odorant receptor agonist call [3]: inactive

CCC(C)c1nccnc1OC (configuration not stated)
odorant receptor agonist call [1]: inactive | odorant receptor agonist call [3]: inactive | odorant receptor agonist call [7]: inactive

O=C(OCc1ccccc1)c1ccccc1O
odorant receptor agonist call [1]: inactive | odorant receptor agonist call [3]: inactive

C=CC(=C)CCC=C(C)C
odorant receptor agonist call [1]: inactive | odorant receptor agonist call [3]: inactive

CCCCCCCOC(=O)C(C)C
odorant receptor agonist call [1]: inactive | odorant receptor agonist call [3]: inactive

CCN(CC)CC
odorant receptor agonist call [1]: inactive | odorant receptor agonist call [3]: inactive

CC(C)=C1CCC(C)CC1=O (configuration not stated)
odorant receptor agonist call [1]: inactive | odorant receptor agonist call [3]: inactive

CCc1ccccc1O
odorant receptor agonist call [1]: inactive | odorant receptor agonist call [3]: inactive

CC=Cc1ccc(OC)cc1
odorant receptor agonist call [1]: inactive | odorant receptor agonist call [3]: inactive

CCSCC
odorant receptor agonist call [1]: inactive | odorant receptor agonist call [3]: inactive

CC(C)CCN
odorant receptor agonist call [1]: inactive | odorant receptor agonist call [3]: inactive

CCCCCCC(C)O (configuration not stated)
odorant receptor agonist call [1]: inactive | odorant receptor agonist call [3]: inactive

CCCC=O
odorant receptor agonist call [1]: inactive | odorant receptor agonist call [3]: inactive

CC(C)=CCCC(C)=CCOC(=O)C(C)C
odorant receptor agonist call [1]: inactive | odorant receptor agonist call [3]: inactive

CC=C(C)C=O
odorant receptor agonist call [1]: inactive | odorant receptor agonist call [3]: inactive

CCCO
odorant receptor agonist call [1]: inactive | odorant receptor agonist call [3]: inactive

c1ccc2ncccc2c1
odorant receptor agonist call [1]: inactive | odorant receptor agonist call [3]: inactive

CC(=O)OC1(C)CCC23CC1C(C)(C)C2CCC3C (configuration not stated)
odorant receptor agonist call [1]: active | odorant receptor agonist call [3]: inactive

CCCCCC(C)O (configuration not stated)
odorant receptor agonist call [1]: inactive | odorant receptor agonist call [3]: inactive

OCCc1ccccc1
odorant receptor agonist call [1]: inactive | odorant receptor agonist call [3]: inactive

C=CC(=O)CCCCC
odorant receptor agonist call [1]: inactive | odorant receptor agonist call [3]: inactive

Cc1ccc(C(C)C)c(O)c1
odorant receptor agonist call [1]: inactive | odorant receptor agonist call [3]: inactive

Cc1ccc(OC(=O)C(C)C)cc1
odorant receptor agonist call [1]: inactive | odorant receptor agonist call [3]: inactive

CCOC(=O)C(C)CC (configuration not stated)
odorant receptor agonist call [1]: inactive | odorant receptor agonist call [3]: inactive

CCCCCC(C=O)=Cc1ccccc1
odorant receptor agonist call [1]: inactive | odorant receptor agonist call [3]: inactive

C1CCOCC1
odorant receptor agonist call [1]: inactive | odorant receptor agonist call [3]: inactive

COc1nccnc1C
odorant receptor agonist call [1]: inactive | odorant receptor agonist call [3]: inactive

CCCCCCCCCCOC(C)=O
odorant receptor agonist call [1]: inactive | odorant receptor agonist call [3]: inactive

CCC=CCCCCC=O
odorant receptor agonist call [1]: inactive | odorant receptor agonist call [3]: inactive

OCC=Cc1ccccc1
odorant receptor agonist call [1]: inactive | odorant receptor agonist call [3]: inactive

O=C(O)CCCCCCCCC(=O)O
odorant receptor agonist call [1]: inactive | odorant receptor agonist call [3]: inactive

CCc1occc(=O)c1O
odorant receptor agonist call [1]: inactive | odorant receptor agonist call [3]: inactive

CCCCCOC(=O)CCC
odorant receptor agonist call [1]: inactive | odorant receptor agonist call [3]: inactive

CCCC(C)C(=O)OCC (configuration not stated)
odorant receptor agonist call [1]: inactive | odorant receptor agonist call [3]: inactive

CC(=O)OCc1ccc2c(c1)OCO2
odorant receptor agonist call [1]: inactive | odorant receptor agonist call [3]: inactive

CCCCCC=CCCC=O
odorant receptor agonist call [1]: inactive | odorant receptor agonist call [3]: inactive

Cc1cncc(C)n1
odorant receptor agonist call [7]: inactive

CCc1ncc(C)nc1CC
odorant receptor agonist call [1]: inactive | odorant receptor agonist call [3]: inactive | odorant receptor agonist call [7]: inactive

Cc1cnc(C)cn1
odorant receptor agonist call [7]: inactive
